Experimental data taken from ChEMBL document CHEMBL1136130, “Synthesis and biological evaluation of gambierol analogues” (Bioorg Med Chem Lett, 2003).

Assay: Minimal lethal dose of compound expressed as toxicity against male mice (ddY strain) after intraperitoneal administration
Settings: mouse, in vivo, ip
Procedure, shortened: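 Male ddY mice (12–17 g) received single intraperitoneal injections of HPLC-purified samples suspended in 1% Tween 60 at a range of dose levels. Lethality and neurological signs were observed. The minimal lethal dose is reported in mg/kg.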

Compound | Min lethal dose [mg/kg]
C=CC/C=C\C=C/[C@H]1O[C@H]2C[C@H]3O[C@H]4CC[C@H]5O[C@H]6C[C@@]7(C)O[C@@]8(C)[C@@H](O)C[C@H](CCCO)O[C@@H]8C[C@@H]7O[C@@H]6C[C@@H]5O[C@]4(C)C[C@]3(C)O[C@@H]2C=C[C@@H]1O | 0.34
CC(=O)OC[C@H]1O[C@H]2C[C@H]3O[C@H]4CC[C@H]5O[C@H]6C[C@@]7(C)O[C@@]8(C)[C@@H](O)C[C@H](CCCO)O[C@@H]8C[C@@H]7O[C@@H]6C[C@@H]5O[C@]4(C)C[C@]3(C)O[C@@H]2CC[C@@H]1OC(C)=O | > 8.2
CCCCC/C=C\[C@H]1O[C@H]2C[C@H]3O[C@H]4CC[C@H]5O[C@H]6C[C@@]7(C)O[C@@]8(C)[C@@H](OCc9ccccc9)C[C@H](CCCOCc9ccccc9)O[C@@H]8C[C@@H]7O[C@@H]6C[C@@H]5O[C@]4(C)C[C@]3(C)O[C@@H]2CC[C@]1(C)O[Si](C)(C)C(C)(C)C | > 7.6
C=CC/C=C\C=C/[C@H]1O[C@H]2C[C@H]3O[C@H]4CC[C@H]5O[C@H]6C[C@@]7(C)O[C@@]8(C)[C@@H](O)C[C@H](CCCO)O[C@@H]8C[C@@H]7O[C@@H]6C[C@@H]5O[C@]4(C)C[C@]3(C)O[C@@H]2C=C[C@]1(C)O | 0.05
C=CC/C=C\C=C/[C@H]1O[C@H]2C[C@H]3O[C@H]4CC[C@H]5O[C@H]6C[C@@]7(C)O[C@@]8(C)[C@@H](O)C[C@H](CCCO)O[C@@H]8C[C@@H]7O[C@@H]6C[C@@H]5O[C@]4(C)C[C@]3(C)O[C@@H]2CC[C@]1(C)O | 7.9
C[C@@]12O[C@]3(C)C[C@@H]4O[C@@H]5CC[C@@H]6O[C@@H]7C[C@@H]8O[C@H](CO)[C@@H](O)CC[C@H]8O[C@@]7(C)C[C@@]6(C)O[C@H]5C[C@H]4O[C@H]3C[C@H]1O[C@@H](CCCO)C[C@@H]2O | > 18.3
C=CC/C=C\C=C/[C@H]1O[C@H]2C[C@H]3O[C@H]4CC[C@H]5O[C@H]6C[C@@]7(C)O[C@@]8(C)[C@@H](O)C[C@H](CCCO)O[C@@H]8C[C@@H]7O[C@@H]6C[C@@H]5O[C@]4(C)C[C@]3(C)O[C@@H]2CC[C@@H]1O | > 11.9
